Measurements taken from ChEMBL document CHEMBL4041524, “Synthesis and Characterization of a Novel γ-Aminobutyric Acid Type A (GABAA) Receptor Ligand That Combines Outstanding Metabolic Stability, Pharmacokinetics, and Anxiolytic Efficacy” (J Med Chem, 2016).

Columns and labels:
[1] = molecular target: T1, GABA-A receptor; alpha-3/beta-3/gamma-2 (Homo sapiens, UniProt P18507+P28472+P34903); experiment: Modulation of recombinant human GABA alpha3beta3gamma2 receptor expressed in HEK293 cells assessed as change in GABA-induced current at -80 mV holding potential preincubated for 3 mins followed by co-administration of GABA by electrophysiology method; type: cell-based
T1 sequence (P18507 whole entry): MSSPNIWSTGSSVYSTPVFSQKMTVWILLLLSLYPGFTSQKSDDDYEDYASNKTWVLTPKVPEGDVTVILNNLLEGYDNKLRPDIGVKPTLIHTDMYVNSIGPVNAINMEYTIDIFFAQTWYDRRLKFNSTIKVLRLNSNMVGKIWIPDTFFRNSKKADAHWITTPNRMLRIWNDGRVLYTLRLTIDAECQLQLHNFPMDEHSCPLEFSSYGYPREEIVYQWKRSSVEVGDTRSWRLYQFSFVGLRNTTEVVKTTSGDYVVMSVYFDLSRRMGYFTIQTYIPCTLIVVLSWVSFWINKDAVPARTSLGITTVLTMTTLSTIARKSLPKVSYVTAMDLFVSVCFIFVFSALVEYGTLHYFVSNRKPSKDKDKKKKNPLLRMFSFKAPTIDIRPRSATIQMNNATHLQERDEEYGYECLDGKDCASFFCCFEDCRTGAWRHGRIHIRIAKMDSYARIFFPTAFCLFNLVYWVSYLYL
T1 sequence (P28472 whole entry): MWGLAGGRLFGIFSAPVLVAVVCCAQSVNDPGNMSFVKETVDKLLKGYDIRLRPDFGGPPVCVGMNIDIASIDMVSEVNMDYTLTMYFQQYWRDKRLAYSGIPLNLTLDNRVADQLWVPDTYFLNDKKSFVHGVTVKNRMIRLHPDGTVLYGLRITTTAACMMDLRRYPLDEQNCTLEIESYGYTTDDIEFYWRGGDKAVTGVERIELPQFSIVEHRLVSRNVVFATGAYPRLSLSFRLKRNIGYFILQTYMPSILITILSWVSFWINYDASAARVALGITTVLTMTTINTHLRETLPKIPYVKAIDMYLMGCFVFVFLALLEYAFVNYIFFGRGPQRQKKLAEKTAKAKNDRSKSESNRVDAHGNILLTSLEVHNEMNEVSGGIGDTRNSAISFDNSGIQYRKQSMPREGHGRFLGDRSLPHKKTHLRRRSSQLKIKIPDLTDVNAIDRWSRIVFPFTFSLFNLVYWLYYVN
T1 sequence (P34903 whole entry): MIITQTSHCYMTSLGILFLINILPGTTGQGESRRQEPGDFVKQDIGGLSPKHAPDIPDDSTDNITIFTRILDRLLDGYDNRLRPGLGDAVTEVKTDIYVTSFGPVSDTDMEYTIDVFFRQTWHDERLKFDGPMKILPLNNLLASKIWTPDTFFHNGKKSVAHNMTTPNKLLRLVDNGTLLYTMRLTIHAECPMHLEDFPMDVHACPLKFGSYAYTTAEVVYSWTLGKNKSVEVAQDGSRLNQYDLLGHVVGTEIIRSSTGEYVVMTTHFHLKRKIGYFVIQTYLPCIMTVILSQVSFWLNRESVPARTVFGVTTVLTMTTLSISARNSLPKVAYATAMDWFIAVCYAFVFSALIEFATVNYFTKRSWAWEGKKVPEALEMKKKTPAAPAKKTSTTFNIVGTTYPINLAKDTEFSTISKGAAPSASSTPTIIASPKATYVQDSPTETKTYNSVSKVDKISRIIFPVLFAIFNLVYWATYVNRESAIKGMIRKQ

[2] = molecular target: T2, GABA-A receptor; alpha-1/beta-3/gamma-2 (Homo sapiens, UniProt P14867+P18507+P28472); experiment: Binding affinity to human GABAA alpha1beta3gamma2 receptor expressed in HEK293 cells assessed as GABA-induced membrane potential change preincubated for 3 mins followed by addition of GABA measured after 3 mins by FLIPR assay; type: cell-based
T2 sequence (P14867 whole entry): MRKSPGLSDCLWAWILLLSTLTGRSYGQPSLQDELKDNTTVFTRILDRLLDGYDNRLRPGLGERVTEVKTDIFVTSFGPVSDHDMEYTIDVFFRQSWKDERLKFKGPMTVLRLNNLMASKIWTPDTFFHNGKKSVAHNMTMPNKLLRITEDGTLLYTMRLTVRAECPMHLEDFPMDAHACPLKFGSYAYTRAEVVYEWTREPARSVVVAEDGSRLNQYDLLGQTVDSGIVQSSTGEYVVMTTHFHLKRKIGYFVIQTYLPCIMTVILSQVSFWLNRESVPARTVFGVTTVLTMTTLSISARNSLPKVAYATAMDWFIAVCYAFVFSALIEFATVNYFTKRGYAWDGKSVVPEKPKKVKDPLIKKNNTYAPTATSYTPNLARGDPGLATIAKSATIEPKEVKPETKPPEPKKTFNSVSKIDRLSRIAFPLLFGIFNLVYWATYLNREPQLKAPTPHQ
T2 sequence (P18507 whole entry): T1 sequence (P18507 whole entry)
T2 sequence (P28472 whole entry): T1 sequence (P28472 whole entry)
Summary of the method: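 Stably transfected HEK293T cells expressing α1β3γ2 (n = 2) or α3β3γ2 (n = 1) GABAARs. Membrane potential was read as fluorescence changes on a FLIPR Tetra, and EC50 was derived.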

[3] = Volume of distribution at steady state in femoral artery/vein cannulated Sprague-Dawley rat at 1 mg/kg, iv administered […] as single dose by LC-MS/MS analysis; type: ADME, organism-based; details: in vivo, read-out: Vdss
Summary of the method: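 Male Sprague-Dawley rats (n = 3 per time point) were dosed i.v. at 1 mg/kg. Plasma concentrations were measured at set time points, and Vdss was taken from the plasma concentration–time profile.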

Brain = experiment: Fraction unbound in rat brain by equilibrium dialysis method; type: ADME, tissue-based
Summary of the method: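 Fraction unbound was determined in vitro by equilibrium dialysis with rat plasma protein and rat brain.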

[4] = AUC in femoral artery/vein cannulated Sprague-Dawley rat at 10 mg/kg, ip administered […] as single dose by LC-MS/MS analysis; type: ADME, organism-based; details: in vivo
Summary of the method: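 Male Sprague-Dawley rats (n = 3 per time point) were dosed 1 mg/kg i.v. or 10 mg/kg i.p. Plasma concentrations were measured at set time points. Clearance, Vdss and T½ came from the i.v. arm, and AUC, Cmax and Tmax from the i.p. arm.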

[5] = molecular target: GABA-A receptor; alpha-2/beta-3/gamma-2 (Homo sapiens) (UniProt P18507+P28472+P47869); experiment: Modulation of recombinant GABA alpha2beta3gamma2 receptor (unknown origin) expressed in Xenopus laevis oocytes assessed as change in GABA-induced EC(3 to 6) current by two-electrode voltage clamp assay; type: cell-based
Summary of the method: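 Xenopus laevis oocytes expressing α1, α2, α3 or α5 β3γ2 GABAARs were recorded by two-electrode voltage clamp. Modulation of the GABA EC3-6 current (taken as 100%) was tested at 100 nM, 1 μM and 10 μM in the same cells. Values are mean ± SEM, n = 3–4.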

Mus musculus = experiment: Toxicity in Swiss mouse assessed as change in motor coordination by measuring number of falls from the rotating rod at 30 mg/kg, ip administered 30 mins prior to testing measured for 2 mins by rotarod test relative to control; type: organism-based; details: in vivo
Summary of the method: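 The same mice used for marble burying were placed on a rotarod at 4 r.p.m. for 2 min. No fall was scored success, one fall partial, and two falls failure.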

C#Cc1ccc2c(c1)C(c1ccccn1)=NCc1c(-c3cnco3)ncn1-2
EC50 [1]: 205 nM | EC50 [2]: > 20000 nM | Vd [3]: 1.4 L/kg | Fu (Brain): 17.7% | AUC [4]: 16.5 µM·h | Activity [5]: Dose-dependent effect | Activity (Mus musculus): Non-Toxic
